This is an account of results in the array DNA melting data of Ke et al. (doi:10.1101/2024.01.08.574731).

Series [1] is described as follows: melting temperature; fluorescence melt of hairpins on a sequencing array, two-state fit, raised by 9.35 °C to match UV melts. Particulars: sodium 0.088 M. The gist of the method: (§1)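 Bootstrapped two-state fits yielded melting temperature and folding enthalpy for library hairpins. Cy3 fluorescence, with annealed Cy3 and quencher oligos, was imaged on a sequenced MiSeq flow cell in 50 mM Na-HEPES pH 8.0, 25 mM NaCl in 2.5 °C steps up to 60 °C, and normalised to pre-quench Cy3 and to control constructs. Four replicates were combined by inverse variance, and fitted temperatures were raised by 9.35 °C to match UV melts.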

A short description of series [2]: folding enthalpy; higher = less favourable; fluorescence melt of hairpins on a sequencing array, two-state fit. Particulars: sodium 0.088 M. The gist of the method: as §1

For the sequence GATCAAATATTGATC ((((((...)))))), the Tm in series [1] was determined as 40.2 °C. Moreover, the folding enthalpy in series [2] is -32.8 kcal/mol.
With GCTATCACGAAAGTGAGC (((..(((....)))))), the Tm in series [1] came out at 36.1 °C. Also, the folding enthalpy in series [2] was -14.1 kcal/mol.
As to GCCACGCCGAAAGGCGGC (((..(((....)))))), in series [1], the Tm amounted to 48.3 °C. Further, the folding enthalpy in series [2] was -7.28 kcal/mol.
GTATACCGAAAGGTTTAC (((.(((....))).))): the Tm in series [1] amounted to 43.3 °C. Moreover, the folding enthalpy in series [2] was -27.5 kcal/mol.
For GCACTACGAAAGTATGC (((.(((....)))))), the Tm in series [1] worked out at 43 °C. Moreover, the folding enthalpy in series [2] was -25.5 kcal/mol.
Turning to GGGAAGCCGAAAGGCCCC (((..(((....)))))), the Tm in series [1] is 50.6 °C. Further, the folding enthalpy in series [2] is -16.3 kcal/mol.
For GCGGGGTCCCGC ((((....)))) the same measures were 65.1 °C and -29.3 kcal/mol.
For the sequence GTGCCGCGAAAGCGCAC (((.(((....)))))), the Tm in series [1] was 69 °C. Further, in series [2], the folding enthalpy was -21.1 kcal/mol.
Turning to GCAAGGCGAAAGCCGAGC ((..(((....)))..)), the Tm in series [1] worked out at 65 °C. Moreover, the folding enthalpy in series [2] is -29.1 kcal/mol.
For GGCTTTCGAAAGAACGCC (((.(((....))).))), in series [1], the Tm stood at 50.2 °C. Further, the folding enthalpy in series [2] was -39.3 kcal/mol.
In the case of GACCTTACGAAAGTAGTC (((..(((....)))))), the Tm in series [1] was determined as 25.2 °C. The folding enthalpy in series [2] is -11 kcal/mol.
Consider GCGCTGGGAAACCAGTGC ((.((((....)))).)), for which, in series [1], the Tm came to 60.6 °C. The folding enthalpy in series [2] is -45.9 kcal/mol.
Take GCGATGCGAAAGCGTTGC ((.(.((....)).).)): the Tm in series [1] turned out to be 57.2 °C. For the same sequence, the folding enthalpy in series [2] was -25.9 kcal/mol.
For GATCGGTTTTCCGATC ((((((....)))))), the Tm in series [1] is 60.1 °C. Further, the folding enthalpy in series [2] was -45.1 kcal/mol.
In the same order, the values of GGGCCTGGAAACGGGTCC ((.((.(....).)).)) are 50.9 °C and -26.3 kcal/mol.
In the same order, the values of GATCAGCTTCTGATC ((((((...)))))) are 49.1 °C and -31.5 kcal/mol.
Take GTGCAACCGAAAGGTCAC (((..(((....)))))): in series [1], the Tm was 40.1 °C. Moreover, the folding enthalpy in series [2] was -16.6 kcal/mol.
Take GAAAACGAAAGTTGATTC ((((((....)))..))): in series [1], the Tm worked out at 33.6 °C. Also, the folding enthalpy in series [2] was -17.8 kcal/mol.
For GTTGCTCGAAAGAGGAAC (((.(((....))).))) the same measures were 53.9 °C and -38.2 kcal/mol.
For GCTAGTGGAAACATTAGC ((((.((....)).)))) the same measures were 42.7 °C and -28.3 kcal/mol.
In the case of GGAGACGAAAGTCTTTCC ((((((....)))..))), the Tm in series [1] was found to be 32.6 °C. The folding enthalpy in series [2] is -10.9 kcal/mol.
As to GTCCGCGAAAGCGTAGAC ((((((....)))..))), the Tm in series [1] was found to be 43 °C. Besides, the folding enthalpy in series [2] was -16.7 kcal/mol.
In the same order, the values of GCGTTGTAACGC ((((....)))) are 56.8 °C and -27.4 kcal/mol.
For GCGAGGCGAAAGCAGCGC (((..((....))..))) the same measures were 68.9 °C and -29.9 kcal/mol.
Consider GATCTAGACTTAGATC ((((((....)))))), for which the Tm in series [1] amounted to 47 °C. Besides, the folding enthalpy in series [2] is -39.3 kcal/mol.
For GATCACGCGGTGATC ((((((...)))))) the same measures were 59.2 °C and -40.2 kcal/mol.
Turning to GTATCCCGAAAGGGGTAC (((.(((....))).))), the Tm in series [1] turned out to be 55.6 °C. Further, in series [2], the folding enthalpy is -38.2 kcal/mol.
On to GCACTCGCGAAAGCGTGC (((..(((....)))))), for which the Tm in series [1] amounted to 50.5 °C. The folding enthalpy in series [2] was -14.7 kcal/mol.
Consider GATCTAGGAAACTAGGTC ((.((((....)))).)), for which the Tm in series [1] was 38.6 °C. Moreover, the folding enthalpy in series [2] is -34.3 kcal/mol.
For GATTTTGGAAACAAAGTC ((.((((....)))).)) the same measures were 35.3 °C and -27.5 kcal/mol.
GCTTGGCGAAAGCTTAGC (((..((....))..))): the Tm in series [1] came out at 53.4 °C. Moreover, the folding enthalpy in series [2] was -16.9 kcal/mol.
Take GGATAGCGAAAGCTTTCC (((.(((....))).))): in series [1], the Tm stood at 49.3 °C. Also, in series [2], the folding enthalpy was -29.7 kcal/mol.
For GATCATGACAATGATC ((((((....)))))) the same measures were 56.6 °C and -40.6 kcal/mol.
As to GAGCTAGGAAACTGGCTC ((((.((....)).)))), the Tm in series [1] turned out to be 51.9 °C. In addition, in series [2], the folding enthalpy was -36.2 kcal/mol.
In the case of GGCGTACGAAAGTAAGCC (((.(((....))).))), the Tm in series [1] was 59.3 °C. Further, the folding enthalpy in series [2] is -35.1 kcal/mol.
For the sequence GGTCTCCGAAAGGAACC (((.(((....)))))), the Tm in series [1] stood at 45.2 °C. In addition, the folding enthalpy in series [2] is -22.4 kcal/mol.
Consider GAAAGCGGAAACACTTTC (((((.(....).))))), for which the Tm in series [1] was 36.2 °C. Besides, the folding enthalpy in series [2] was -29.8 kcal/mol.
For GATCCCTAAGGGGATC ((((((....)))))) the same measures were 61.1 °C and -35.2 kcal/mol.
For GATCCGACTCGGATC ((((((...)))))) the same measures were 55.7 °C and -38.9 kcal/mol.
With GTGGGCACGAAAGTGCAC (((..(((....)))))), the Tm in series [1] turned out to be 65.4 °C. Besides, the folding enthalpy in series [2] was -14.6 kcal/mol.
CGTTCGGAAACGAGTACG ((((((....)))..))): in series [1], the Tm came to 35.9 °C. In series [2], the folding enthalpy was -18.8 kcal/mol.
GCACTCGAAAGAGATTGC ((((((....)))..))): in series [1], the Tm was determined as 34.2 °C. The folding enthalpy in series [2] was -15.2 kcal/mol.
For GTCATACGAAAGTAGGAC (((.(((....))).))) the same measures were 53.9 °C and -29.3 kcal/mol.
Regarding GCCTGTGGAAACACAGAC (.(((((....))))).), in series [1], the Tm was 42.6 °C. Also, the folding enthalpy in series [2] was -15.8 kcal/mol.
As to GATCTTGTGCAAGATC ((((((....)))))), the Tm in series [1] turned out to be 46.4 °C. Further, the folding enthalpy in series [2] was -47 kcal/mol.
For GCGCATGGAAACGTGTGC ((.((.(....).)).)), the Tm in series [1] came out at 46.6 °C. Moreover, the folding enthalpy in series [2] is -36.7 kcal/mol.
For the sequence GCATCTGAAAAGATGC ((((((....)))))), the Tm in series [1] turned out to be 64.7 °C. Also, in series [2], the folding enthalpy is -32.6 kcal/mol.
As to GTGATCGAAAGATAGCAC ((((((....)))..))), the Tm in series [1] came to 28.3 °C. The folding enthalpy in series [2] was -15.6 kcal/mol.
In the same order, the values of GAGACCGAAAGGTGGCTC ((((((....)))..))) are 43.4 °C and -19.2 kcal/mol.
In the case of GTGTCAGGAAACTGGCAC (((.(((....))).))), in series [1], the Tm came to 54.4 °C. Moreover, in series [2], the folding enthalpy is -39.4 kcal/mol.
For GCAGCGCGAAAGCTCCGC ((.(.((....)).).)) the same measures were 37.9 °C and -11.6 kcal/mol.
In the case of GCATGCACGAAAGTGTGC (((..(((....)))))), the Tm in series [1] worked out at 42.5 °C. Moreover, the folding enthalpy in series [2] is -13.3 kcal/mol.
As for GTTTTGGGAAACCAGAAC (((.(((....))).))), in series [1], the Tm was found to be 38.1 °C. For the same sequence, in series [2], the folding enthalpy is -26.9 kcal/mol.
For GCTAGAGGAAACTCTAAC (.(((((....))))).) the same measures were 24.8 °C and -9.45 kcal/mol.
For GCAGGCGAAAGCCTTGC ((((((....))).))) the same measures were 59.2 °C and -17.6 kcal/mol.
In the same order, the values of GTAGTGGGAAACCACTGC (.(((((....))))).) are 50.6 °C and -19.4 kcal/mol.
For GGAATCGAAAGATGTTCC ((((((....)))..))), the Tm in series [1] stood at 22.8 °C. The folding enthalpy in series [2] is -8.43 kcal/mol.
Consider ACTGGGAAACCAGT (((((....))))), for which the Tm in series [1] came to 47.6 °C. Besides, the folding enthalpy in series [2] was -15.9 kcal/mol.
Consider GCAGGCGAAAGCCACTGC ((((((....)))..))), for which the Tm in series [1] came to 48 °C. The folding enthalpy in series [2] is -15.9 kcal/mol.
AATTGGAAACAATT (((((....))))): the Tm in series [1] amounted to 31.6 °C. For the same sequence, the folding enthalpy in series [2] is -11.3 kcal/mol.
For GGCGTTCGAAAGAAAGCC (((.(((....))).))) the same measures were 56.8 °C and -34.1 kcal/mol.
Consider GCTCGCGAAAGCGACAGC ((((((....)))..))), for which the Tm in series [1] turned out to be 47.5 °C. For the same sequence, the folding enthalpy in series [2] is -10.7 kcal/mol.
Regarding GCCCTTCCGAAAGGAGGC (((..(((....)))))), in series [1], the Tm worked out at 41.1 °C. The folding enthalpy in series [2] is -17.7 kcal/mol.
Take GAGATCGGAAACGACCTC (((.(((....))).))): in series [1], the Tm was 42.5 °C. The folding enthalpy in series [2] was -29.8 kcal/mol.
As for GGGCCAGGAAACTGACCC (((.(((....))).))), the Tm in series [1] was determined as 50.4 °C. For the same sequence, in series [2], the folding enthalpy was -40 kcal/mol.
Turning to GTGCACGAAAGTGGGCAC ((((((....)))..))), the Tm in series [1] was determined as 52.6 °C. Moreover, in series [2], the folding enthalpy is -22.6 kcal/mol.
For the sequence GCTCAGCGAAAGCCGCGC ((.(.((....)).).)), the Tm in series [1] worked out at 42 °C. For the same sequence, the folding enthalpy in series [2] is -17.8 kcal/mol.
As for GATGCGACGAAAGTCATC (((..(((....)))))), the Tm in series [1] was found to be 27.8 °C. For the same sequence, the folding enthalpy in series [2] was -13 kcal/mol.
For GCAAACGAAAGTTCTTGC ((((((....)))..))) the same measures were 31.7 °C and -10 kcal/mol.
In the case of GATCCTGGAAACAGGACC (.(((((....))))).), the Tm in series [1] stood at 40.1 °C. Also, the folding enthalpy in series [2] is -14.4 kcal/mol.
For GCTATAGGAAACTATGGC ((.((((....)))).)) the same measures were 41.7 °C and -28.6 kcal/mol.
On to GATCTAATAGTAGATC ((((((....)))))), for which the Tm in series [1] stood at 33.7 °C. In addition, the folding enthalpy in series [2] is -29.4 kcal/mol.
In the same order, the values of GGCTGCTCGAAAGAGGCC (((..(((....)))))) are 43.8 °C and -19.7 kcal/mol.
Regarding GTAAGTGGAAACACTTAC (((((((....))))))), the Tm in series [1] is 55.4 °C. Also, the folding enthalpy in series [2] was -45.2 kcal/mol.
